Published values pooled from the literature.
Compare with care: the assays were run in different laboratories.
Target: Mu-type opioid receptor (OPRM1, Homo sapiens, UniProt P35372)
Read-out: ligand displacement

Structure (SMILES)	method	tested at	inhibition [%]
O=C1N=C(N2CCCCN2)S/C1=C\c1ccc(F)cc1O	radioligand	10 µM	< 10
O=C(Nc1ccc(S(=O)(=O)N2CCC(Cl)CC2)cc1)c1ccc([N+](=O)[O-])o1	radioligand	10 µM	1
COc1ccc(-n2nc(OCCCN3CCCCC3)ccc2=O)cc1	–	1 µM	45.8
CCCNc1nc2ccccc2n1Cc1ccc(Cl)cc1	–	10 µM	12.4
O=C(c1ccc(Cl)cc1)N(Cc1ccccc1)C1CCCCC1	–	10 µM	10.9
CCN(CC)c1ccc(C2Nc3ccc(C(=O)c4ccccc4)cc3NC3=C2C(=O)CC(C)(C)C3)cc1 (centres unmarked)	radioligand	10 µM	9
Ic1cccc2cnccc12	radioligand	10 µM	-4
COc1cc(NC(C)=O)c(Cl)cc1C(=O)Nc1nccs1	–	10 µM	-5.3
CCN(Cc1ccccc1C(F)(F)F)C(=O)C1CCN(S(=O)(=O)c2ccc3[nH]ncc3c2)CC1	radioligand	10 µM	5
CN1CCN(CCCOc2ccc(=O)n(-c3ccc(Cl)c(Cl)c3)n2)CC1	–	1 µM	17.2
N#Cc1cc(Cn2c(N3CCCC3)nc3ccccc32)ccc1F	–	10 µM	-6.78
